# High-throughput results from PubChem BioAssay.
# The list is not random: actives were taken first. Their share in the collection is about 3.1%.
# PAFAH1B3 FP inh: inhibitors of human PAFAH1B3; recombinant PAFAH1B3, FP-rhodamine probe, fluorescence polarization; inhibition, % at 3.39 µM; hit rate 0.28% among 340,000; AID 492972;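 active = inhibition above the screen-wide average of all tested compounds plus 3 SD, cut at about 25% in these data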;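 also: 0% = enzyme with DMSO only and 100% = wells lacking PAFAH1B3 protein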
# PAFAH2 inh: inhibitors of human PAFAH2; hit rate 0.99% among 340,000; recombinant PAFAH2, FP-rhodamine activity probe, fluorescence polarization; inhibition, % at 3.39 µM;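 active = inhibition above the mean over all tested compounds plus 3 SD, cut at about 30% in these data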;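 also: inhibitors block probe labeling of enzyme so polarization drops; 0% = enzyme with DMSO and 100% = wells lacking PAFAH2 protein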
# pPAFAH inh: inhibitors of human plasma PAF acetylhydrolase (pPAFAH). Q13093. recombinant pPAFAH, FP-rhodamine probe fluorescence polarization. inhibition, % at 3.39 µM. hit rate 1.5% among 330,000;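 active = inhibition above the mean inhibition across the screen plus 3 SD, cut at about 25% in these data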;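 also: inhibitors block binding of the rhodamine activity-based probe so polarization drops; 0% = enzyme with DMSO and 100% = wells lacking pPAFAH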
# Apaf-1 inh: human Apaf-1 inhibition; inhibition, % at 20 µM; O14727; AID 489030; reconstituted apoptosome caspase-3 activity, DEVD-Rh110 fluorescence; hit rate 0.71% among 330,000; active = inhibition of at least 40% at 20 µM;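 also: plate controls were DMSO wells for no effect and DEVD-CHO caspase inhibitor wells for full effect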
# Target sequence (O14727 whole entry, looked up): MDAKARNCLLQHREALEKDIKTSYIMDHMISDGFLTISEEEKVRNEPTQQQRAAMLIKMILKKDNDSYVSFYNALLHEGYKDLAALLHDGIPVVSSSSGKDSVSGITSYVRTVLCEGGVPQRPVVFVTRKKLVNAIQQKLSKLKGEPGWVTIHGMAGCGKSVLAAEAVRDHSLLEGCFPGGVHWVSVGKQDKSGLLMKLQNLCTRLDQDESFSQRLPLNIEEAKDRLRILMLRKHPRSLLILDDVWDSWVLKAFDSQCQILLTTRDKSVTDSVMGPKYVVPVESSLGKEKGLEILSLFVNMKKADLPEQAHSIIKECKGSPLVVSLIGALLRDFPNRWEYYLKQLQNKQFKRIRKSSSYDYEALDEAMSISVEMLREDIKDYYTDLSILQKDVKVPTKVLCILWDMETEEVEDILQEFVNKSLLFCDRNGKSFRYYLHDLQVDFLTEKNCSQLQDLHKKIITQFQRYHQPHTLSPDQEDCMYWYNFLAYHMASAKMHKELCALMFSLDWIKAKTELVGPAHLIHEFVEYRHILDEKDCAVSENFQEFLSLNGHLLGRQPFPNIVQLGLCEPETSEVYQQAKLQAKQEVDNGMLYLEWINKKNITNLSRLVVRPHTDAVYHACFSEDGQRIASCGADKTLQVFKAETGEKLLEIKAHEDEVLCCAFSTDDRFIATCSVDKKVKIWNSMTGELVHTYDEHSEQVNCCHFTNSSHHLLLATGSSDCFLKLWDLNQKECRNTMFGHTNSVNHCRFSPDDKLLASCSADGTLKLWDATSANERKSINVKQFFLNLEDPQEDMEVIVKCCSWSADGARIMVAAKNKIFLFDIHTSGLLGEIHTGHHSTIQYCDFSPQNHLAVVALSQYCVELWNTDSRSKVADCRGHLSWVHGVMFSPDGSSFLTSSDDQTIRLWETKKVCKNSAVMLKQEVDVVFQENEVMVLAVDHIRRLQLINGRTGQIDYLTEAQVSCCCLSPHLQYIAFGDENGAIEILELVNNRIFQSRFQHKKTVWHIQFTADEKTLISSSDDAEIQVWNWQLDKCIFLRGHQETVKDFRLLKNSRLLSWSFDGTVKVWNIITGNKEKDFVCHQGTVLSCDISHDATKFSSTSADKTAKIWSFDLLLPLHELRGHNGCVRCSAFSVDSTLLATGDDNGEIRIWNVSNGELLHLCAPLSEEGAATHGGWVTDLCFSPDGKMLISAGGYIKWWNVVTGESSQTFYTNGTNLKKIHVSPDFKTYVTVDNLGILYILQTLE
#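 Assay system: Apoptosome proteins | Medium: pH 7.5 Hepes buffer with CHAPS, BSA, DTT | Also added: Cytochrome c and DEVD-Rh110 substrate | Times: 30 min plus 50 min, RT | Detection: Rhodamine 110 fluorescence at Ex 480/Em 540 nm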
# PAFAH1B2 FP inh: blocks human PAF acetylhydrolase 1b catalytic subunit 2; P68402; recombinant PAFAH1B2, FP-rhodamine activity probe, fluorescence polarization; inhibition, % at 3.39 µM; hit rate 1.2% among 340,000;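 active = inhibition above the mean of all tested compounds plus 3 SD, cut at about 24% in these data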;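 also: 0% = enzyme with DMSO and 100% = wells lacking PAFAH1B2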
# PAFAH2 FP conf: confirmation of human PAFAH2 inhibitors; shares compounds with PAFAH2 inh; recombinant PAFAH2, FP-rhodamine activity probe, fluorescence polarization; hit rate 65% among 2,300; inhibition, % at 3.39 µM; AID 493030;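 active = mean inhibition over three repeats above a set limit taken from the earlier primary screen, cut at about 30% in these data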;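 also: inhibitor blocks binding of rhodamine activity probe so polarization falls; 0% = enzyme with DMSO and 100% = wells lacking PAFAH2 protein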
# Active calls of the source: *; . = not tested or not shown.
SMILES,PAFAH1B3 FP inh,PAFAH2 inh,pPAFAH inh,Apaf-1 inh,PAFAH1B2 FP inh,PAFAH2 FP conf
CSCC(=O)N1CCc2ccc(NC(=O)c3ccccc3Cl)cc2C1,9,-5,2,-3,-2,.
O=C(c1ccc(NS(=O)(=O)c2ccccc2)cc1)N1CCN(c2ccccc2)CC1,-3,-1,3,-5,-3,.
O=C(COC(=O)c1ccccc1)NC1CCCCCC1,8,86*,7,1,4,78*
NC(=O)COc1ccc(/C=N\NC(=O)CC(=O)NCCc2ccccc2)cc1,4,-1,3,-2,7,.
COc1cc2c(cc1OC)-c1cc(OCc3cccnc3)nc(=O)n1CC2,-7,61*,.,.,1,54*
Cc1ccc([N+](=O)[O-])cc1NC(=O)Cc1ccc(F)cc1,5,0,3,-1,1,.
CCc1ccc(C(=O)COC(=O)c2cccs2)cc1,0,14,7,9,-2,.
O=C(COC(=O)c1ccco1)NCCc1ccc(Cl)cc1,8,49*,-2,-5,7,31*
CCNc1ccc(C(=O)OCC(=O)Nc2cc(C)on2)cc1[N+](=O)[O-],14,31*,2,-12,-2,31*
O=C(COC(=O)C1CC2C=CC1C2)Nc1cccc(S(=O)(=O)N2CCOCC2)c1 (stereo not drawn),1,41*,6,-5,4,28
CCCCNC(=O)c1ccccc1SCC(=O)NC1CCCCCCC1,5,36*,0,16,5,28
O=C(CCCC(=O)c1ccc(O)cc1)c1ccc(O)cc1,7,-4,1,2,6,.
CCN(CC(=O)Nc1ccc(OC)cc1)C(=O)c1ccccc1Sc1ccccc1C#N,6,-1,1,32,0,.
COc1ccc(CN(C)C(=O)c2ccccc2Sc2ccccc2C#N)c(OC)c1,3,2,3,27,1,.
O=c1c2cc([N+](=O)[O-])cc([N+](=O)[O-])c2[nH]n1-c1ccccc1,17,9,20,9,5,.
O=C(NC(=S)NNC(=O)c1ccccc1O)c1ccc([N+](=O)[O-])cc1,17,32*,15,-2,0,11
O=C(c1ccc(Oc2ccc([N+](=O)[O-])cc2Cl)cc1)N1CCCC1,-3,40*,14,-2,2,30*
COc1ccc(-n2c(C)cc(C(=O)Cn3nnc4ccccc4c3=O)c2C)cc1,10,73*,-1,15,-5,-2
CN(C(=O)c1ccccc1C(=O)OCC(=O)Nc1ccc(OC(F)F)cc1)c1ccccc1,3,65*,15,27,-3,56*
COC(=O)c1c(NC(=S)NNC(=O)c2ccc(Cl)s2)sc(C(=O)N(C)C)c1C,5,50*,10,24,3,41*
CC(=O)Nc1cc(C(=O)OCC(=O)c2ccc(Cl)cc2Cl)ccc1C,9,35*,0,7,12,21
O=C(COC(=O)c1ccc(CO)cc1)NCc1cccs1,6,43*,-3,4,0,35*
Nc1cc(C(=O)OCC(=O)NCc2ccc(F)cc2)ccc1Cl,11,55*,10,-5,1,44*
CCN(CC(=O)Nc1c(F)cccc1F)C(=O)c1cc(C)oc1C,4,-4,2,-1,4,.
CCOc1cc(C(=O)OCC(=O)Nc2cc(C)on2)ccc1OCC(C)C,7,33*,0,13,0,29
SMILES,PAFAH1B3 FP inh,PAFAH2 inh,pPAFAH inh,Apaf-1 inh,PAFAH1B2 FP inh,PAFAH2 FP conf
O=C(COC(=O)C1=COCCO1)NC1CCCCC1,2,57*,2,-10,3,55*
O=C(COC(=O)/C=C/c1ccccc1)Nc1cccc(Oc2ccccc2)c1,-3,36*,-6,7,-17,32*
CC(NC(=O)COC(=O)c1ccccc1O)C1CC2CCC1C2 (stereo not drawn),6,24,8,6,13,.
Cc1cccc(N/N=C(\C#N)S(=O)(=O)C(C)(C)C)c1,3,-2,12,.,7,.
O=C(NCC1CCCO1)c1ccc(NC(=O)c2cc(F)c(F)cc2Cl)cc1 (stereo not drawn),6,3,3,-3,-2,.
Cc1sc2ncnc(SCC(=O)Nc3ncccc3O)c2c1C,5,66*,20,8,-4,53*
COC(=O)Nc1ccc(S(=O)(=O)N2CCC(C(=O)NCc3ccc4c(c3)OCO4)CC2)cc1,2,-1,2,-9,6,.
COc1cccc(NC(=O)COC(=O)c2sccc2C)c1,7,82*,12,-3,2,82*
CCCNC(=O)c1ccc(N2CCC3(CC2)CC(c2cccc(Br)c2)=NO3)c(NC(=O)c2cccc(C)c2)c1,-14,-5,-4,12,-2,.
NC(=O)Nc1ccc(C(=O)OCC(=O)Nc2ccc([N+](=O)[O-])cc2C(F)(F)F)cc1,-5,66*,-6,-4,2,66*
Cc1noc(C)c1COc1ccc(C(=O)OCC(=O)NCc2ccccc2Cl)cc1,2,76*,12,10,4,74*
O=C(COC(=O)/C=C/c1ccccc1)Nc1ccccc1Br,-3,64*,9,4,3,54*
O=C1OC(/C(=C\Nc2cc(Cl)ccc2O)[N+](=O)[O-])c2ccccc21 (stereo not drawn),9,49*,18,17,2,46*
Cc1cccc(C)c1NC(=O)COC(=O)/C=C/c1ccc(S(=O)(=O)N2CCOCC2)cc1,8,45*,1,8,8,29
NS(=O)(=O)c1ccc(NCc2c(F)cccc2Cl)cc1,4,-9,.,.,9,.
COc1ccc(CCNC(=O)COC(=O)/C=C/c2ccc(OC)c(OC)c2)cc1,8,39*,5,2,6,26
O=C(Nc1ccccc1)c1ccccc1NS(=O)(=O)c1ccc(Cl)s1,3,71*,7,5,20,75*
CN(Cc1ccc(C(F)(F)F)cc1)C(=O)C1CC(=O)N(Cc2ccco2)C1 (stereo not drawn),1,-4,4,-3,-3,.
N#C/C(=C\c1ccc(O)c(O)c1)S(=O)(=O)c1ccccc1,17,64*,11,2,14,49*
CC(=O)c1ccc2c(c1)C1C=CCC1C(c1cc3c(cc1Br)OCO3)N2 (stereo not drawn),8,1,3,3,1,.
CN(Cc1c(F)cccc1Cl)C(=O)c1cc2ccccc2o1,3,2,8,17,5,.
